Screening data (PubChem BioAssay)
TRPC6 inhibitor – blocks the mouse TRPC6 cation channel; Q61143; HEK293-TRPC6, membrane potential dye, ACh-evoked depolarization; hits give low values; B-score at 10 µM; 310,000 compounds, 1.1% hits; AID 2553;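 active = B-score under library mean minus 3 SD, initial fluorescence not abnormally high, positive integrated signal ratio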;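 also: B-score derived from integrated fluorescence ratio over the kinetic read; more negative B-score means stronger inhibition of depolarization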
TRPC4 inh – inhibitors of mouse TRPC4 channel. Q9QUQ5. B-score at 10 µM. 300,000 compounds, 0.39% hits. HEK293 TRPC4beta/mu-opioid, DAMGO-evoked Fluo4 calcium flux; hits give low values;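 active = B-score over 3 SD under the library average, no early fluorescence shift, positive overall ratio signal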
Target sequence (Q9QUQ5 whole entry, looked up): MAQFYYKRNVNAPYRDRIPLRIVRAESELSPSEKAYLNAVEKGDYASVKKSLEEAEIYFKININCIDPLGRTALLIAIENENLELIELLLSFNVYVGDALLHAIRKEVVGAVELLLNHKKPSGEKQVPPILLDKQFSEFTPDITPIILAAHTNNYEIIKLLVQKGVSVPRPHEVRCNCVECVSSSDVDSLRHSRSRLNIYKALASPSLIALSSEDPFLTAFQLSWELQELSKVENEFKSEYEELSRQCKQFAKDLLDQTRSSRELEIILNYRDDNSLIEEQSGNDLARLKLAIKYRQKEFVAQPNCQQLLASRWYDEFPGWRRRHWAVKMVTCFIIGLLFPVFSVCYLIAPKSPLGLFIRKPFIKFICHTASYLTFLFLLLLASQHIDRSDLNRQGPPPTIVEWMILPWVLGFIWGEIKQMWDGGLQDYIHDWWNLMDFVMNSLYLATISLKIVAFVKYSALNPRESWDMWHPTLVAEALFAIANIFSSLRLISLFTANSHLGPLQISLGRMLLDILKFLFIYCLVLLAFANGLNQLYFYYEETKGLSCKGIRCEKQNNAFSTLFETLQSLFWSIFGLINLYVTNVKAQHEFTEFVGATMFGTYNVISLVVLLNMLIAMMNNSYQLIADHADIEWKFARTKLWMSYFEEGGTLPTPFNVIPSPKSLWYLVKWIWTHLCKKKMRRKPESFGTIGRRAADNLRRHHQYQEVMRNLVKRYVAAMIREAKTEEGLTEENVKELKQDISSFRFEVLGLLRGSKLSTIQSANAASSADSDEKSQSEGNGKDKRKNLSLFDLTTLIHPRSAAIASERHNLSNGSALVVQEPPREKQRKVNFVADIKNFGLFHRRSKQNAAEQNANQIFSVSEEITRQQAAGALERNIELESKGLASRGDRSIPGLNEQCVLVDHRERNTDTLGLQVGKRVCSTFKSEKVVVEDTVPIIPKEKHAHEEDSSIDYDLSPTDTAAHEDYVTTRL
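Assay system – HEK293 line stably carrying TRPC4beta and mu-opioid receptor · Doses – single dose · Detection – Fluo4 calcium-dye fluorescence, kinetic read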
TRPC4 PAM – allosteric potentiators of mouse TRPC4 channel; Q9QUQ5; HEK293 TRPC4beta/mu-opioid, DAMGO EC20, Fluo-4 Ca2+ flux; hits give high values; B-score at 10 µM; 310,000 compounds, 0.42% hits;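 active = B-score of calcium response area above 5 SD of library B-scores, with initial fluorescence ratio within 5 SD of library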;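 also: B-score of integrated fluorescence ratio over time as area under calcium response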
TRPC4 act – TRPC4 (mouse) channel activation; 310,000 compounds, 0.49% hits; B-score at 10 µM; Q9QUQ5; AID 2237; HEK293 TRPC4beta/mu-opioid, Fluo4 calcium fluorescence; hits give high values;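 active = B-score above 5 SD of library B-scores, and initial fluorescence ratio not above library mean plus 5 SD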;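 also: positive B-score marks a calcium rise read as TRPC4 activation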
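Assay system – TRPC4beta and mu-opioid receptor HEK293 stable cells · Measured by – Fluo4 fluorescence, kinetic · Schedule – dye loading 45 min room temperature, 110 s kinetic read · Read-out – B-scored integrated calcium fluorescence ratio · Controls – buffer and maximal DAMGO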
TRPC6 act – activators of mouse TRPC6 channel. Q61143. HEK293-TRPC6 membrane potential dye fluorescence; hits give high values. B-score at 10 µM. 310,000 compounds, 0.13% hits. AID 2550;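 active = B-score of the integrated fluorescence ratio above library mean plus 3 SD, and starting fluorescence ratio within library mean plus 5 SD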;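 also: higher score means more depolarization so channel activation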
TRPC4 sel inh 2 – second check of whether TRPC6 inhibitors also affect mouse TRPC4; shares compounds with TRPC6 inhibitor; HEK293 TRPC4/MOR, membrane potential dye fluorescence; channel activated by saturating DAMGO dose; inhibition, % at 10 µM; 920 compounds, 42% hits; AID 2776;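 active = compounds whose fluorescence signal differed from control wells by over 3 SD, either direction, in both duplicate plates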
TRPC4 spec – tests whether TRPC6 inhibitors also affect mouse TRPC4. shares compounds with TRPC6 inhibitor. HEK293 TRPC4/mu-opioid, membrane potential fluorescence. activity change, negative = inhibition, % at 10 µM. 920 compounds, 61% hits. AID 2777;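 active = rise or fall in signal beyond 3 SD of buffer-only wells in both replicate plates, either sign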;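 also: integrated kinetic ratio of fluorescence range over baseline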
HEK293 MPD ctr 2-1 – second counter-screen for TRPC6 inhibitors: parental HEK293 cells. shares compounds with TRPC6 inhibitor. parental HEK293 membrane potential dye fluorescence; maximal acetylcholine challenge after compound addition. signal change vs control, % at 10 µM. 920 compounds, 31% hits. AID 2779;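 active = membrane potential signal moving either way by over 3 SD of the maximum-effect control, in both duplicate plates, meaning non-specific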
HEK293 MPD ctr-1 – counter-screen for TRPC6 inhibitors: effect in parental HEK293 cells; shares compounds with TRPC6 inhibitor; parental HEK293 membrane potential dye fluorescence; membrane potential signal change, % at 10 µM; 920 compounds, 60% hits;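 active = membrane potential signal shifting up or down by more than 3 SD of buffer-only wells, on both duplicate plates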
HEK293 MPD ctr-2 – counter-screen for TRPC6 modulators: effect in parental HEK293 cells; shares compounds with TRPC6 inhibitor; membrane potential dye fluorescence; membrane potential signal change, % at 10 µM; 2,400 compounds, 51% hits;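 active = membrane potential signal moves up or down beyond 5 SD from buffer-only wells, on both duplicate plates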
HEK293 MPD ctr 2-2 – parental HEK293 nonspecific activity of TRPC6 modulators, second screen; shares compounds with TRPC6 inhibitor; membrane potential dye fluorescence; after compound, maximal acetylcholine stimulation; inhibition, % at 10 µM; 2,400 compounds, 14% hits;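 active = membrane potential signal drops by more than 5 SD from the mean control signal, in both duplicate plates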;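 also: plate controls were acetylcholine ECmax control wells for no effect and buffer only wells for full effect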
TRPC4 ctr mod – selectivity of TRPC6 modulators against mouse TRPC4 | shares compounds with TRPC6 inhibitor | 2,400 compounds, 69% hits | percent change from control (negative = decrease, positive = increase), % at 10 µM | HEK293 TRPC4/mu-opioid, membrane potential fluorescence;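 active = membrane potential signal moved up or down beyond 5 SD of buffer control wells, in both duplicate plates, actives on both sides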;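 also: plate controls were assay buffer wells for no effect and DAMGO maximal-effect wells for full effect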
TRPC4/MOR inh 2 – second selectivity test of TRPC6 modulators against mouse TRPC4 | HEK293 TRPC4/mu-opioid, membrane potential dye fluorescence; stimulated with maximal-effect DAMGO | AID 488928 | shares compounds with TRPC6 inhibitor | 2,400 compounds, 55% hits | inhibition, % at 10 µM;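 active = drop in membrane potential signal beyond 5 SD of the control wells in both duplicate plates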;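 also: TRPC4 counter screen for TRPC6 hits run under conditions tuned for TRPC6 not TRPC4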
TRPC6 block conf – mouse TRPC6 inhibitor confirmation. shares compounds with TRPC6 inhibitor. HEK293-TRPC6, membrane potential dye, ACh-evoked depolarization. inhibition, % at 10 µM. 3,300 compounds, 43% hits;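 active = fluorescence ratio falls more than 5 SD below the full-stimulation control mean, in both duplicate runs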;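 also: integrated fluorescence ratio of peak minus minimum over baseline after agonist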
TRPC6 act confirm – confirmation of mouse TRPC6 activators; HEK293-TRPC6 membrane potential dye fluorescence, FDSS; activation, % at 10 µM; shares compounds with TRPC6 inhibitor; 2,800 compounds, 11% hits; AID 488961;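 active = ratio signal rise beyond 5 SD above unstimulated control wells' mean, seen in both duplicate runs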;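 also: plate controls were buffer EC0 wells for no effect and acetylcholine ECmax response for full effect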
An asterisk follows results filed as active; i = inactive; x = not tested or not shown; ! = not active in a repeat. Compounds with a hit are over-represented: about 2.3% of the library has one in this group of screens.

SMILES	TRPC6 inhibitor	TRPC4 inh	TRPC4 PAM	TRPC4 act	TRPC6 act	HEK293 MPD ctr-2	HEK293 MPD ctr 2-2	TRPC4 ctr mod	TRPC4/MOR inh 2	TRPC6 block conf	TRPC6 act confirm	others
COc1ccc2cc3[n+](cc2c1OC)CCc1cc2c(cc1-3)OCO2	-5.15*	i	i	i	i	i	110.0%*	i	i	i	i
O=C(CN1CCN(Cc2ccccc2)CC1)Nc1ccc([N+](=O)[O-])cc1C(=O)Nc1ccccc1F	-5.07*	i	i	i	i	i	i	i	70.5%*	38.5%*	i
CC1CCC(C(C)C)C(OC(=O)Cn2c(-c3ccccc3)[n+](C)c3ccccc32)C1 (stereo not given)	-5.59*!	i	i	i	11.8*	506.5%*	i	110.5%*	60.5%*	63.0%*	176.0%*
CCOC(=O)c1c(CN2CCCCC2)n(C)c2cc(Br)c(O)cc12	i	i	i	i	i	x	x	x	x	x	x
CCn1cc(C(=O)NCCCOC(C)C)c(=O)c2cc(S(=O)(=O)N3CCOCC3)ccc21	i	i	i	i	i	x	x	x	x	x	x
CCOC(=O)C1CCCN(C(=O)c2cc3c(C)nc4ccccc4c3o2)C1 (stereo not given)	-6.86*	i	i	i	i	x	x	x	x	61.1%*	i	TRPC4 sel inh 2=i;TRPC4 spec=4.0%*;HEK293 MPD ctr 2-1=i;HEK293 MPD ctr-1=3.1%*
CCC[n+]1c2ccccc2cc2ccccc21	-11.9*	i	i	i	i	-175.5%*	84.5%*	-91.0%*	65.5%*	67.5%*	i
CC(C)NC(=O)c1ccc2c(=O)n(C3CCCC3)c(=S)[nH]c2c1	i	i	i	i	i	x	x	x	x	x	x
Cc1ccc2c(c1)N(CC(=O)Nc1ncccc1C)C(=O)C(C(C)C)O2 (stereo not given)	i	i	i	i	i	x	x	x	x	x	x
O=C1C(NS(=O)(=O)c2cccs2)=C(N2CCN(Cc3ccccc3)CC2)C(=O)c2ccccc21	-7.28*	i	i	i	i	-135.5%*	i	-36.0%*	72.5%*	57.5%*	i
O=C(CN1CCOc2ccccc21)N1CCN(c2cccc(Cl)c2)CC1	-5.48*	i	i	i	i	i	i	i	36.0%*	i	i
N#CC1=C(N)SC(C(=O)c2ccccc2)C1c1cccs1 (stereo not given)	i	i	i	i	i	x	x	x	x	x	x
O=C(Nc1cccc(Cl)c1N1CCOCC1)c1ccc(Br)o1	i	i	i	i	i	x	x	x	x	x	x
